target: T1, Tumor necrosis factor ligand superfamily member 11 (Mus musculus, UniProt O35235); test: Inhibition of recombinant mouse RANKL-induced TRAP activity in mouse RAW264.7 cells using 4-nitrophenyl phosphate as TRAP substrate preincubated for 4 days followed by substrate addition measured after 15 mins by ELISA reader analysis
T1 sequence (O35235 whole entry): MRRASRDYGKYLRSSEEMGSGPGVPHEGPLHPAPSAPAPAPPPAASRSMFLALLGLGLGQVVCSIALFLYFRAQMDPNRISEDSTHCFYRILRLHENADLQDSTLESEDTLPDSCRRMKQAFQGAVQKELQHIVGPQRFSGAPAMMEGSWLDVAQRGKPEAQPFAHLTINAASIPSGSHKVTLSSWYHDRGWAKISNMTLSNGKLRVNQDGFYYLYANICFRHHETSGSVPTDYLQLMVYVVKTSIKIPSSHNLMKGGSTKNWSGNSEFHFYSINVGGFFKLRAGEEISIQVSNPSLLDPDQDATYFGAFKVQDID
Procedure, shortened: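 RAW264.7 cells (2 × 10⁴ per well) were cultured 4 days in α-MEM with 10% FBS, 2 mM L-glutamine and murine RANKL 100 ng/mL, with or without compound. Cells were lysed in 0.1% Triton X-100/50 mM Tris-HCl pH 7.2 on ice. They were incubated with 2 mg/mL 4-nitrophenyl phosphate in 0.09 M citrate for 15 min at 37 °C, stopped with 0.1 N NaOH, and read at 405 nm. Protein was measured by BCA.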

Row | SMILES | IC50 [µM]
1 | O=c1oc2ccc(-c3ccc(F)cc3F)cc2c(=O)n1-c1cc(F)ccc1F | 4.31
2 | O=c1oc2ccc(-c3ccc(F)cc3F)cc2c(=O)n1-c1cccc(C(F)(F)F)c1 | 4.29
3 | C#Cc1cccc(-n2c(=O)oc3ccc(-c4ccc(F)cc4F)cc3c2=O)c1 | 3.7
4 | O=c1oc2ccccc2c(=O)n1-c1ccc(Cl)cc1F | 10.6

From BindingDB's records for doi:10.1016/j.bmc.2015.06.007 (Taipei Medical University, 2015)
